Measurements from ChEMBL document CHEMBL3102739, “Synthesis and antiproliferative activity of conformationally restricted 1,2,3-triazole analogues of combretastatins in the sea urchin embryo model and against human cancer cell lines” (Bioorg Med Chem, 2014).
Activity calls are given as the source filed them.

Key:
[1] = test system: Jurkat; assay: Cytotoxicity against human Jurkat cells assessed as cell viability after 48 hrs by trypan blue exclusion assay; type: functional, cell-based
Procedure, shortened: (§1)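 Compound added to exponentially growing Jurkat or Jurkat/A4 cells in RPMI-1640 with 10% FCS at 37 °C. Viable cells counted directly by trypan blue exclusion after 48 h. EC50 taken by linear interpolation of survival data. Mean±SD from three independent experiments.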

[2] = test system: Jurkat; assay: Induction of apoptosis in human Jurkat cells assessed as Bcl-2 expression at 30 nM after 24 to 48 hrs Western blotting analysis; type: functional, cell-based
Procedure, shortened: (§2)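 Cells in RPMI-1640 with 10% FCS at 37 °C, 5% CO2, were treated for 24 or 48 h, then washed in cold PBS. They were lysed 30 min at 4 °C in 20 mM Tris-HCl pH 7.4, 1% Triton X-100, 150 mM NaCl and protease inhibitors. Equal protein was run on 12% SDS-PAGE and blotted to PVDF, with 5% milk block. Primary MoAb 2 h RT, HRP anti-mouse 60 min, ECL; β-actin loading control.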

[3] = test system: Jurkat/A4; assay: Induction of apoptosis in human Jurkat/A4 cells assessed as condensed and fragmented nuclei at 300 nM after 48 hrs by May-Grunwald-Giemsa staining-based microscopic analysis; type: functional, cell-based
Procedure, shortened: (§3)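 Jurkat or Jurkat/A4 suspension cultures in RPMI-1640 with 10% FCS at 37 °C, 5% CO2 were treated for 48 h alongside untreated controls. Cells were cytospun, stained May–Grünwald–Giemsa and examined by light microscopy with a 100× objective for nuclear and mitotic abnormalities.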

[4] = Induction of apoptosis in human Jurkat/A4 cells assessed as PARP-1 cleavage at 300 nM after 48 hrs by FITC-conjugated flow cytometric analysis (reference value: 0.9%); type: functional
[5] = test system: Jurkat; assay: Induction of apoptosis in human Jurkat cells assessed as active caspase 3 expression at 30 nM after 48 hrs by FITC-conjugated flow cytometric analysis (reference value: 3.3%); type: functional
[6] = Induction of apoptosis in human Jurkat/A4 cells assessed as active caspase 3 expression at 300 nM after 24 hrs by FITC-conjugated flow cytometric analysis (reference value: 1.1%); type: functional
[7] = test system: Jurkat; assay: Induction of apoptosis in human Jurkat cells assessed as PARP-1 cleavage at 30 nM after 48 hrs by FITC-conjugated flow cytometric analysis (reference value: 3.5%); type: functional
[8] = test system: HL-60; assay: Cytotoxicity against human HL60 cells after 72 hrs by MTS assay; type: functional, cell-based; conditions: HL-60, 72 h
[9] = test system: Jurkat; assay: Induction of apoptosis in human Jurkat cells assessed as small cell fragments with unequally segregated chromosomes enclosed by cell membrane at 15 nM after 48 hrs by May-Grunwald-Giemsa staining-based microscopic analysis; type: functional; procedure, shortened: as §3
[10] = test system: Jurkat; assay: Induction of apoptosis in human Jurkat cells assessed as micronuclei formation at 15 nM after 48 hrs by May-Grunwald-Giemsa staining-based microscopic analysis; type: functional, cell-based; procedure, shortened: as §3
[11] = Cytotoxicity against multidrug-resistant human HL60/TX1000 cells after 72 hrs by MTS assay; type: functional, cell-based; conditions: HL60/TX1000, 72 h
[12] = test system: Jurkat/A4; assay: Induction of apoptosis in human Jurkat/A4 cells assessed as small cell fragments with unequally segregated chromosomes enclosed by cell membrane at 300 nM after 48 hrs by May-Grunwald-Giemsa staining-based microscopic analysis; type: functional; procedure, shortened: as §3
[13] = test system: Jurkat/A4; assay: Induction of apoptosis in human Jurkat/A4 cells assessed as micronuclei formation at 300 nM after 48 hrs by May-Grunwald-Giemsa staining-based microscopic analysis; type: functional, cell-based; procedure, shortened: as §3
[14] = Cell cycle arrest in human Jurkat/A4 cells assessed as decrease in accumulation at G0/G1 phase at 300 nM after 24 hrs by propidium iodide staining-based flow cytometric analysis; type: functional
[15] = test system: Jurkat; assay: Cell cycle arrest in human Jurkat cells assessed as accumulation at sub-G1 phase at 30 nM after 48 hrs by propidium iodide staining-based flow cytometric analysis (reference value: 12.2%); type: functional
[16] = test system: Jurkat/A4; assay: Induction of apoptosis in human Jurkat/A4 cells assessed as Bcl-2 expression at 300 nM after 24 to 48 hrs Western blotting analysis; type: functional, cell-based; procedure, shortened: as §2
[17] = test system: Jurkat/A4; assay: Induction of apoptosis in human Jurkat/A4 cells assessed as caspase 2 activation at 300 nM after 24 to 48 hrs by Western blotting analysis; type: functional, cell-based; procedure, shortened: as §2
[18] = test system: Paracentrotus lividus; assay: Antimitotic activity against sea urchin embryo model assessed as cleavage alteration of fertilized egg compound treated at 8 to 20 mins post-fertilization and 45 to 55 mins prior to first mitotic cycle completion measured 2.5 to 5.5 hrs post-fertilization; type: functional
Procedure, shortened: (§4)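 Fertilized eggs are exposed 8–20 min after fertilization to 2-fold decreasing concentrations. Stocks are 10 mM in DMSO, then diluted 10-fold in 95% EtOH; final DMSO is at most 0.05% and EtOH at most 1%. Embryos are kept as a monolayer, up to 2000 embryos/mL, in filtered seawater at room temperature. The value is the threshold concentration giving cleavage alteration, embryo death before hatching or full mitotic arrest. Duplicates were run.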

[19] = test system: Jurkat; assay: Induction of apoptosis in human Jurkat cells assessed as condensed and fragmented nuclei at 15 nM after 48 hrs by May-Grunwald-Giemsa staining-based microscopic analysis; type: functional, cell-based; procedure, shortened: as §3
[20] = test system: Paracentrotus lividus; assay: Antimitotic activity against sea urchin embryo free-swimming blastula model assessed as embryo spinning compound treated at 8 to 10 hrs post-fertilization measured after 0.25 to 20 hrs; type: functional, Blastula stage
[21] = Cytotoxicity against human Jurkat/A4 cells assessed as cell death at 1 uM after 48 hrs by trypan blue exclusion assay relative to control; type: functional; procedure, shortened: as §1
[22] = Cytotoxicity against human MES-SA cells after 72 hrs by MTS assay; type: functional, cell-based
[23] = test system: Jurkat/A4; assay: Cytotoxicity against human Jurkat/A4 cells assessed as cell death treated for 2 hrs followed by cultivation in drug-free medium for 7 days; type: functional, cell-based
Procedure, shortened: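 Jurkat/A4 cells in RPMI-1640 with 10% fetal calf serum are exposed for two hours, then cultured seven days in drug-free medium and scored for delayed cell death.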

[24] = test system: Jurkat; assay: Induction of apoptosis in human Jurkat cells assessed as caspase 9 activation at 30 nM after 48 hrs by Western blotting analysis; type: functional, cell-based; procedure, shortened: as §2
[25] = test system: Jurkat; assay: Induction of apoptosis in human Jurkat cells assessed as active caspase 3 expression at 30 nM after 24 hrs by FITC-conjugated flow cytometric analysis (reference value: 3.3%); type: functional
[26] = test system: Jurkat; assay: Cell cycle arrest in human Jurkat cells assessed as decrease in accumulation at G0/G1 phase at 30 nM after 24 hrs by propidium iodide staining-based flow cytometric analysis; type: functional
[27] = Induction of apoptosis in human Jurkat/A4 cells assessed as active caspase 3 expression at 300 nM after 48 hrs by FITC-conjugated flow cytometric analysis (reference value: 1.1%); type: functional
[28] = test system: Jurkat/A4; assay: Induction of apoptosis in human Jurkat/A4 cells assessed as reduction of XIAP expression at 300 nM after 24 hrs Western blotting analysis; type: functional, cell-based; procedure, shortened: as §2
[29] = Cytotoxicity against human MES-SA/Dx5 cells after 72 hrs by MTS assay; type: functional, cell-based; conditions: MES-SA/Dx5, 72 h
[30] = test system: Jurkat; assay: Induction of apoptosis in human Jurkat cells assessed as caspase 2 activation at 30 nM after 24 to 48 hrs by Western blotting analysis; type: functional, cell-based; procedure, shortened: as §2
[31] = test system: Jurkat; assay: Induction of apoptosis in human Jurkat cells assessed as active caspase 3 expression at 30 nM by FITC-conjugated flow cytometric analysis; type: functional, cell-based; conditions: TDE = time-dependent effect
[32] = Cell cycle arrest in human Jurkat/A4 cells assessed as increase in accumulation at G2/M phase at 300 nM after 24 hrs by propidium iodide staining-based flow cytometric analysis; type: functional
[33] = test system: Jurkat; assay: Cell cycle arrest in human Jurkat cells assessed as increase in accumulation at G2/M phase at 30 nM after 24 hrs by propidium iodide staining-based flow cytometric analysis; type: functional
[34] = Cell cycle arrest in human Jurkat/A4 cells assessed as accumulation at sub-G1 phase at 300 nM after 48 hrs by propidium iodide staining-based flow cytometric analysis (reference value: 17.1%); type: functional
[35] = test system: Paracentrotus lividus; assay: Antimitotic activity against sea urchin embryo model assessed as cleavage arrest of fertilized egg compound treated at 8 to 20 mins post-fertilization and 45 to 55 mins prior to first mitotic cycle completion measured 2.5 to 5.5 hrs post-fertilization; type: functional; procedure, shortened: as §4
[36] = test system: Jurkat; assay: Induction of apoptosis in human Jurkat cells assessed as reduction of XIAP expression at 30 nM after 24 hrs Western blotting analysis; type: functional, cell-based; procedure, shortened: as §2
[37] = test system: Jurkat/A4; assay: Induction of apoptosis in human Jurkat/A4 cells assessed as caspase 9 activation at 300 nM after 24 to 48 hrs by Western blotting analysis; type: functional, cell-based; procedure, shortened: as §2

Question: Which EC50 [1] does the source give for `COc1ccc(-c2cnnn2-c2cc(OC)c(OC)c(OC)c2)cc1` here?
Answer: 30 nM

Question: What about the Activity [2] of the same compound?
Answer: inactive

Question: And the Activity [3]?
Answer: Active

Question: What about the Activity [4] of the same compound?
Answer: 2.5%

Question: And the Activity [5]?
Answer: 32.1%

Question: And the Activity [6]?
Answer: 1.8%

Question: What about the Activity [7] of the same compound?
Answer: 61.4%

Question: And the IC50 [8]?
Answer: 20 nM

Question: And the Activity [9]?
Answer: Active

Question: What about the Activity [10] of the same compound?
Answer: Active

Question: What about the IC50 [11] of the same compound?
Answer: 20 nM

Question: What about the Activity [12] of the same compound?
Answer: Active

Question: And the Activity [13]?
Answer: Active

Question: What about the Activity [14] of the same compound?
Answer: Active

Question: And the Activity [15]?
Answer: 43.4%

Question: And the Activity [16]?
Answer: inactive

Question: And the Activity [17]?
Answer: inactive

Question: And the EC [18]?
Answer: 0.02 µM

Question: What about the Activity [19] of the same compound?
Answer: Active

Question: And the EC [20]?
Answer: 1 µM

Question: What about the Activity [21] of the same compound?
Answer: <20%

Question: What about the IC50 [22] of the same compound?
Answer: 20 nM

Question: What about the Activity [23] of the same compound?
Answer: Active

Question: And the Activity [24]?
Answer: Active

Question: And the Activity [25]?
Answer: 19.6%

Question: What about the Activity [26] of the same compound?
Answer: Active

Question: What about the Activity [27] of the same compound?
Answer: 1.6%

Question: What about the Activity [28] of the same compound?
Answer: inactive

Question: And the IC50 [29]?
Answer: 20 nM

Question: What about the Activity [30] of the same compound?
Answer: Active

Question: And the Activity [31]?
Answer: tde

Question: What about the Activity [32] of the same compound?
Answer: Active

Question: And the Activity [33]?
Answer: Active

Question: And the Activity [34]?
Answer: 26.2%

Question: And the EC [35]?
Answer: 0.2 µM

Question: What about the Activity [36] of the same compound?
Answer: Active

Question: And the Activity [37]?
Answer: inactive
